Data from ChEMBL document CHEMBL3286129, “Optimization of peptidomimetic boronates bearing a P3 bicyclic scaffold as proteasome inhibitors” (Eur J Med Chem, 2014).
Active and inactive are the calls of the source. The rule behind the calls is not given here.

What was measured:
[1] = test system: HOP-62; assay: Growth inhibition of human HOP62 cells; type: functional
[2] = test system: IGROV-1; assay: Growth inhibition of human IGROV1 cells; type: functional
[3] = Growth inhibition of human BT549 cells; type: functional
[4] = test system: M14; assay: Growth inhibition of human M14 cells; type: functional
[5] = test system: DU-145; assay: Growth inhibition of human DU145 cells; type: functional
[6] = Growth inhibition of human UACC257 cells; type: functional
[7] = biological target: T1, Proteasome Macropain subunit MB1 (Homo sapiens) (UniProt P28074); assay: Inhibition of chymotrypsin-like activity of 20S proteasome in human erythrocytes using Suc-Leu-Leu-Val-Tyr-AMC as substrate at 20 uM by fluorescence assay relative to control
T1 sequence (whole entry): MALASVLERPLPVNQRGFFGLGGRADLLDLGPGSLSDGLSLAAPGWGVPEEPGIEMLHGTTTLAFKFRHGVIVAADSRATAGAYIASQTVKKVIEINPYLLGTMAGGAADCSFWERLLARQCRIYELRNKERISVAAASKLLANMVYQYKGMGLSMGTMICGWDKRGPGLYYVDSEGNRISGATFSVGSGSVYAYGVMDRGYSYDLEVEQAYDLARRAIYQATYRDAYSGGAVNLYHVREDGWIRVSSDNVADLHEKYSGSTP
In short: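 Single inhibitor concentration, equivalent DMSO as negative control. AMC fluorescence read at ex 380/em 460 nm; percent inhibition of ChT-L activity.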

[8] = biological target: Proteasome Macropain subunit (Homo sapiens) (UniProt P49721); assay: Inhibition of trypsin-like activity of 20S proteasome in human erythrocytes using Boc-Leu-Arg-Arg-AMC as substrate by fluorescence assay; type: cell-based
In short: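 Human 20S proteasome 0.0025 mg/mL at 30 °C in 50 mM Tris pH 7.4, 50 mM NaCl, 0.5 mM EDTA, 0.03% SDS, 7.5% DMSO. Varied inhibitor concentrations; AMC release monitored continuously for 10 min, ex 380/em 460 nm. Ki derived from progress-curve IC50 fit.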

[9] = Growth inhibition of human UACC62 cells; type: functional; details: UACC-62
[10] = Cytotoxicity against human colon cancer cells assessed as cell growth at 10 uM relative to control; type: functional; details: Cancer cell lines, read-out: Activity
In short: (§1)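 Single-concentration screen against a panel of human cancer cell lines. Each value is the mean percent growth across the cell lines of that tumour subpanel.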

[11] = Growth inhibition of human Hs 578T cells; type: functional
[12] = Growth inhibition of human OVCAR3 cells; type: functional; details: OVCAR-3
[13] = test system: SR; assay: Growth inhibition of human SR cells; type: functional
[14] = biological target: Chymotrypsinogen A (Bos taurus, UniProt P00766); assay: Inhibition of bovine pancreatic alpha-chymotrypsin using Suc-Leu-Leu-Val-Tyr-AMC as substrate by fluorescence assay; details: read-out: Ki
In short: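 Enzyme incubated at 20 °C in 50 mM Tris pH 8.0, 100 mM NaCl, 5 mM EDTA, 7.5% DMSO with varied inhibitor concentrations. Substrate hydrolysis followed for 10 min. Ki from progress curves; mean of three determinations.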

[15] = Growth inhibition of human RXF393 cells; type: functional
[16] = test system: NCI-H322M; assay: Growth inhibition of human NCI-H322M cells; type: functional
[17] = test system: 786-0; assay: Growth inhibition of human 786-0 cells; type: functional
[18] = Cytotoxicity against human melanoma cells assessed as cell growth at 10 uM relative to control; type: functional; details: read-out: Activity; in short: as §1
[19] = Cytotoxicity against human ovarian cancer cells assessed as cell growth at 10 uM relative to control; type: functional; details: Cancer cell lines, read-out: Activity; in short: as §1
[20] = Growth inhibition of human HCC2998 cells; type: functional; details: HCC 2998
[21] = test system: MDA-MB-231; assay: Growth inhibition of human MDA-MB-231 cells; type: functional
[22] = test system: SW-620; assay: Growth inhibition of human SW620 cells; type: functional
[23] = test system: TK-10; assay: Growth inhibition of human TK10 cells; type: functional
[24] = Cytotoxicity against human NSCLC cells assessed as cell growth at 10 uM relative to control; type: functional; details: read-out: Activity; in short: as §1
[25] = Cytotoxicity against human CNSC cells assessed as cell growth at 10 uM relative to control; type: functional; details: read-out: Activity; in short: as §1
[26] = test system: NCI-H460; assay: Growth inhibition of human NCI-H460 cells; type: functional
[27] = Growth inhibition of human NCI-ADR-RES cells; type: functional
[28] = test system: NCI-H226; assay: Growth inhibition of human NCI-H226 cells; type: functional
[29] = Growth inhibition of human HCT15 cells; type: functional
[30] = test system: K562; assay: Growth inhibition of human K562 cells; type: functional
[31] = test system: PC-3; assay: Growth inhibition of human PC3 cells; type: functional
[32] = test system: HCT-116; assay: Growth inhibition of human HCT116 cells; type: functional
[33] = read-out: LC50 (the source's name)

Chain of Proteasome Macropain subunit (Homo sapiens) (P49721 whole entry): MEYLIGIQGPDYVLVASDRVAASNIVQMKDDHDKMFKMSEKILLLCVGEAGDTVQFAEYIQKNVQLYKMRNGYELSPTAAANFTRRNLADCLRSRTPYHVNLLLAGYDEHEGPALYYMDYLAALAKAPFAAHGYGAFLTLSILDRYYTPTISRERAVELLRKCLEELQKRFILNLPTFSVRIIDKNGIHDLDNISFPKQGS

CC(C)C[C@H](NC(=O)Cn1ccc2ccc(Br)cc2c1=O)B(O)O
GI50 [1]: 4.94 µM
TGI [1]: 27.6 µM
CC50 [1, 33]: > 100 µM
GI50 [2]: 6.16 µM
LC50 [2]: > 100 µM
TGI [2]: 46.9 µM
GI50 ([3]; BT-549): 0.44 µM
TGI ([3]; BT-549): 2.65 µM
CC50 ([3]; BT-549, read-out: LC50 (the source's name)): > 100 µM
GI50 [4]: 1.25 µM
LC50 (concentration killing 50% of cells) [4]: > 100 µM
TGI [4]: 6.73 µM
GI50 [5]: 6.05 µM
TGI [5]: > 100 µM
CC50 [5, 33]: > 100 µM
GI50 ([6]; UACC-257): 0.94 µM
TGI ([6]; UACC-257): 4.51 µM
CC50 ([6]; UACC-257, read-out: LC50 (the source's name)): > 100 µM
inhibition [7]: > 40%
inhibition [8]: inactive
GI50 [9]: 1.86 µM
LC50 (concentration killing 50% of cells) [9]: 97 µM
TGI [9]: 10.4 µM
growth at 10 µM [10]: 3.27%
GI50 [11]: 2.94 µM
TGI [11]: 75.1 µM
CC50 [11, 33]: > 100 µM
GI50 [12]: 0.6 µM
LC50 (concentration killing 50% of cells) [12]: > 100 µM
TGI [12]: 3.95 µM
GI50 [13]: 0.27 µM
TGI [13]: 12.2 µM
CC50 [13, 33]: > 100 µM
Ki [14]: 0.29 µM
GI50 ([15]; RXF 393): 0.43 µM
TGI ([15]; RXF 393): 1.77 µM
CC50 ([15]; RXF 393, read-out: LC50 (the source's name)): 5.99 µM
GI50 [16]: > 100 µM
TGI [16]: > 100 µM
CC50 [16, 33]: > 100 µM
GI50 [17]: 4.06 µM
TGI [17]: > 100 µM
CC50 [17, 33]: > 100 µM
growth at 10 µM [18]: -17.1%
growth at 10 µM [19]: 37.5%
GI50 [20]: 2.46 µM
LC50 [20]: 31.4 µM
TGI [20]: 6.37 µM
GI50 [21]: 3.18 µM
TGI [21]: 19.8 µM
CC50 [21, 33]: > 100 µM
GI50 [22]: 0.46 µM
LC50 [22]: > 100 µM
TGI [22]: 8.19 µM
GI50 [23]: 0.65 µM
LC50 [23]: > 100 µM
TGI [23]: 7.22 µM
growth at 10 µM [24]: 22%
growth at 10 µM [25]: 24.3%
GI50 [26]: 5.58 µM
LC50 [26]: > 100 µM
TGI [26]: 36.8 µM
GI50 [27]: 21.5 µM
LC50 [27]: > 100 µM
TGI [27]: > 100 µM
GI50 [28]: 0.47 µM
TGI [28]: 1.84 µM
CC50 [28, 33]: 5.39 µM
GI50 ([29]; HCT-15): 3.04 µM
TGI ([29]; HCT-15): > 100 µM
CC50 ([29]; HCT-15, read-out: LC50 (the source's name)): > 100 µM
GI50 [30]: 3.15 µM
TGI [30]: > 100 µM
CC50 [30, 33]: > 100 µM
GI50 [31]: 6.31 µM
TGI [31]: > 100 µM
CC50 [31, 33]: > 100 µM
GI50 [32]: 0.6 µM
LC50 [32]: 95.8 µM
TGI [32]: 3.57 µM
